Source: ChEMBL document CHEMBL6177924, “Synthesis and antifungal evaluation of new azole derivatives containing 1,2,3-triazole” (RSC Med Chem, 2025)
Converted amounts (≈) assume the structure as drawn. The source made the active and inactive calls. The calls are words filed in the database; no cut-off is given here.

Columns and labels:
Candida albicans [1] = assay: Antifungal activity against Candida albicans SC5314 assessed as inhibition of fungal growth measured up to 48 hrs by time-killing curve analysis; format: functional, organism-based
Method in brief: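 Log-phase cells at 1×10^5 CFU/mL in SDB, 10 mL per group. Drug at 0.27, 0.53 or 1.06 µg/mL, plus fluconazole and untreated controls. Shaken 150 r/min at 30 °C. Samples taken at 0, 4, 8, 12, 24, 36 and 48 h and read at A630, triplicate wells. Absorbance plotted against time.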

Candida albicans [2] = assay: Induction of morphological changes in Candida albicans assessed as loose distribution of cytoplasm incubated for 16 to 24 hrs by transmission electron microscopic analysis; format: functional, organism-based; conditions: time 16-24 hrs
Method in brief: (§1)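 Cells at 5×10^5 CFU/mL in SDB with drug (0.27, 0.53, 1.06 µg/mL), fluconazole or no drug. Shaken 150 r/min at 30 °C for 16–24 h, pelleted and PBS-washed. Fixed in 3% paraformaldehyde/2.5% glutaraldehyde at 4 °C, post-fixed in 1% OsO4, acetone-dehydrated and Epon-812 embedded. 60–90 nm sections stained with uranyl acetate and lead citrate, imaged by TEM.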

Candida albicans [3] = assay: Antifungal activity against drug sensitive Candida albicans SC5314 assessed as inhibition of fungal growth incubated for 24 hrs by CLSI protocol based microdilution method; format: functional
Method in brief: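 Broth microdilution of log-phase C. albicans at 1×10^5 CFU/mL in Sabouraud liquid medium (SDB). Compounds serially diluted 5-fold to final 200-0.064 µg/mL, DMSO below 0.1%. Triplicate wells, 200 µL final volume, with growth, blank and fluconazole controls. Incubated 24 h at 30 °C, OD read at 630 nm; experiment repeated three times.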

16HBE14o- = assay: Cytotoxicity against human 16HBE14o- cells assessed as reduction in cell viability 0.032 to 100 microg/ml incubated for 48 hrs by CCK8 assay; format: toxicity, cell-based; conditions: dose 0.032-100 µg/ml
Method in brief: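 16HBE cells seeded in RPMI1640 + 10% FBS + 1% antibiotics and attached 24 h at 37 °C. Medium replaced with drug in fivefold dilutions from 100 µg/mL, with fluconazole, growth and blank controls. Incubated 48 h, then CCK8 reagent added and plates incubated for viability read-out.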

Candida albicans [4] = assay: Antibiofilm activity in Candida albicans SC5314 assessed as decrease in number of mycelia measured after 24 hrs by inverted microscopic analysis; format: functional, organism-based
Method in brief: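 Log-phase cells at 1×10^5 CFU/mL in RPMI1640 + 10% FBS allowed to adhere 90 min at 30 °C in 24-well plates. Excess medium removed, then 1 mL medium with or without drug (0.27, 0.53, 1.06 µg/mL; fluconazole group) added for 24 h at 30 °C. Crystal violet stain 30 min, PBS washes ×3, biofilm viewed by inverted microscope.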

Cell membrane [5] = assay: Induction of cell membrane permeability in Candida albicans assessed as increase in fluorescence intensity by multifunctional enzymatic assay; format: subcellular
Candida albicans [6] = assay: Induction of morphological changes in Candida albicans assessed as blurred spacing between cell wall and cell membrane incubated for 16 to 24 hrs by transmission electron microscopic analysis; format: functional, organism-based; conditions: time 16-24 hrs; method in brief: as §1
Candida albicans [7] = assay: Induction of morphological changes in Candida albicans assessed as absence of intracellular substance incubated for 16 to 24 hrs by transmission electron microscopic analysis; format: functional, organism-based; conditions: time 16-24 hrs; method in brief: as §1
Candida albicans [8] = assay: Induction of morphological changes in Candida albicans assessed as normal cell wall appearance incubated for 16 to 24 hrs by transmission electron microscopic analysis; format: functional, organism-based; conditions: time 16-24 hrs; method in brief: as §1
Candida albicans [9] = assay: Antifungal activity against Candida albicans assessed as inhibition of mycelia formation measured after 4 to 8 hrs by inverted microscopic analysis; format: functional, organism-based; conditions: time 4-8 hrs
Method in brief: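 Hyphae induced in SD + 10% FBS or in Spider medium, log-phase cells at 1×10^5 CFU/mL. Drug at 0.27, 0.53 or 1.06 µg/mL, with fluconazole and drug-free controls, 1 mL per well in 24-well plates, triplicate. […], and mycelium formation viewed and photographed by inverted microscope at 4 and 8 h.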

Cell membrane [10] = assay: Induction of cell membrane permeability in Candida albicans assessed as increase in red fluorescence incubated for 16 to 24 hrs by PI staining based fluorescence microscopic analysis; format: subcellular; conditions: time 16-24 hrs
Method in brief: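 C. albicans at 1×10^5 CFU/mL in SDB grown with drug (0.27, 0.53, 1.06 µg/mL), fluconazole or no drug at 30 °C, 150 r/min, for 16-24 h. Cells washed and resuspended in PBS at 2×10^6 CFU/mL. Stained with propidium iodide (final 5 µg/mL) 30 min at room temperature in the dark, then washed. Imaged by fluorescence microscopy and fluorescence intensity measured.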

Candida albicans [11] = assay: Antifungal activity against drug resistant Candida albicans SC5314-FR assessed as inhibition of fungal growth incubated for 24 hrs by CLSI protocol based microdilution method; format: functional
Method in brief: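 Fluconazole-resistant strain derived from SC5314 by fluconazole exposure. Log-phase cells at 1×10^5 CFU/mL in SDB. Drug fivefold serial dilutions, 200–0.064 µg/mL final, DMSO <0.1%, triplicate wells, 200 µL. Incubated 30 °C for 24 h and read at OD630. Growth, blank and fluconazole controls included. Run three times.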

SMILES | MIC50 (Candida albicans [3]) [µg/mL] | MIC50 (Candida albicans [11]) [µg/mL] | further results
OC(Cn1cncn1)(Cn1cncn1)c1ccc(F)cc1F [FLUCONAZOLE] | 1.52 (≈ 4.96 µM) | > 200 | Activity (Candida albicans [1]): Active; Activity (Candida albicans [2]): Active; Activity (16HBE14o-): Non-toxic; Activity (Candida albicans [4]): Active; Activity (Cell membrane [5]): Active; Activity (Candida albicans [6]): Active; Activity (Candida albicans [7]): Active; Activity (Candida albicans [8]): Active; Activity (Candida albicans [9]): Active; Activity (Cell membrane [10]): Active; Small Amount Of Red Fluorescence Observed
Cc1ccc(C(=O)Cn2cc(COC(Cn3ccnc3)c3ccc(Cl)cc3Cl)nn2)cc1 (stereo unspecified) | 3.34 (≈ 7.1 µM) | 26.2 (≈ 55.6 µM) | 
FC(F)(F)c1ccc(Cn2cc(COC(Cn3ccnc3)c3ccc(Cl)cc3Cl)nn2)cc1 (stereo unspecified) | 9.77 (≈ 19.7 µM) | 15 (≈ 30.1 µM) | 
Clc1ccc(Cn2cc(COC(Cn3ccnc3)c3ccc(Cl)cc3Cl)nn2)cc1 (stereo unspecified) | 1.78 (≈ 3.85 µM) | 11 (≈ 23.7 µM) | 
Clc1ccc(C(Cn2ccnc2)OCc2cn(Cc3ccccc3)nn2)c(Cl)c1 (stereo unspecified) | 6.63 (≈ 15.5 µM) | 21.5 (≈ 50.2 µM) | 
Clc1ccc(C(Cn2ccnc2)OCc2cn(Cc3ccc4ccccc4c3)nn2)c(Cl)c1 (stereo unspecified) | 1.57 (≈ 3.28 µM) | 4.57 (≈ 9.55 µM) | 
O=C(Cn1cc(COC(Cn2ccnc2)c2ccc(Cl)cc2Cl)nn1)c1ccc(Br)cc1 (stereo unspecified) | 0.51 (≈ 0.953 µM) | 9.83 (≈ 18.4 µM) | 
N#Cc1ccc(Cn2cc(COC(Cn3ccnc3)c3ccc(Cl)cc3Cl)nn2)cc1 (stereo unspecified) | 26.1 (≈ 57.6 µM) | 93.2 (≈ 206 µM) | 
Clc1ccc(C(Cn2ccnc2)OCc2cn(Cc3ccc(Br)cc3)nn2)c(Cl)c1 (stereo unspecified) | 1.33 (≈ 2.62 µM) | 9.03 (≈ 17.8 µM) | 
COC(=O)/C=C/c1ccc(Cn2cc(COC(Cn3ccnc3)c3ccc(Cl)cc3Cl)nn2)cc1 (stereo unspecified) | 16.5 (≈ 32.2 µM) | 17.8 (≈ 34.8 µM) | 
Clc1ccc(C(Cn2ccnc2)OCc2cn(C/C=C/c3ccccc3)nn2)c(Cl)c1 (stereo unspecified) | 1.57 (≈ 3.46 µM) | 11.5 (≈ 25.2 µM) | 
ClCCn1cc(COC(Cn2ccnc2)c2ccc(Cl)cc2Cl)nn1 (stereo unspecified) | 1.2 (≈ 2.99 µM) | 14.1 (≈ 35.3 µM) | 
CC(=O)Cn1cc(COC(Cn2ccnc2)c2ccc(Cl)cc2Cl)nn1 (stereo unspecified) | 90.8 (≈ 230 µM) | > 200 | 
O=C(Cn1cc(COC(Cn2ccnc2)c2ccc(Cl)cc2Cl)nn1)c1ccc(F)cc1F (stereo unspecified) | 0.69 (≈ 1.4 µM) | 19.3 (≈ 39.2 µM) | 
Fc1ccc(Cn2cc(COC(Cn3ccnc3)c3ccc(Cl)cc3Cl)nn2)cc1F (stereo unspecified) | 11.4 (≈ 24.7 µM) | 21.4 (≈ 46 µM) | 
O=[N+]([O-])c1ccc(Cn2cc(COC(Cn3ccnc3)c3ccc(Cl)cc3Cl)nn2)cc1 (stereo unspecified) | 21.6 (≈ 45.6 µM) | 72.4 (≈ 153 µM) | 
O=C(Cn1cc(COC(Cn2ccnc2)c2ccc(Cl)cc2Cl)nn1)c1ccc(F)cc1 (stereo unspecified) | 1.17 (≈ 2.47 µM) | 15.9 (≈ 33.6 µM) | 
O=C(Cn1cc(COC(Cn2ccnc2)c2ccc(Cl)cc2Cl)nn1)c1ccc(Cl)cc1Cl (stereo unspecified) | 8.72 (≈ 16.6 µM) | 19.9 (≈ 37.9 µM) | 
O=C(Cn1cc(COC(Cn2ccnc2)c2ccc(Cl)cc2Cl)nn1)c1ccccc1Cl (stereo unspecified) | 4.71 (≈ 9.6 µM) | 24.1 (≈ 49 µM) | 
O=C(Cn1cc(COC(Cn2ccnc2)c2ccc(Cl)cc2Cl)nn1)c1ccccc1 (stereo unspecified) | 1.61 (≈ 3.53 µM) | 23.4 (≈ 51.3 µM) | 
COC(=O)Cn1cc(COC(Cn2ccnc2)c2ccc(Cl)cc2Cl)nn1 (stereo unspecified) | 1.62 (≈ 3.95 µM) | > 200 | 
C=CCn1cc(COC(Cn2ccnc2)c2ccc(Cl)cc2Cl)nn1 (stereo unspecified) | 29.4 (≈ 77.8 µM) | 77.9 (≈ 206 µM) | 
COc1ccc(C(=O)Cn2cc(COC(Cn3ccnc3)c3ccc(Cl)cc3Cl)nn2)cc1OC (stereo unspecified) | 16.6 (≈ 32.2 µM) | 58.6 (≈ 113 µM) | 
